Assay [1] deals with T1, Carnitine O-palmitoyltransferase 1, muscle isoform (Rattus norvegicus, UniProt Q63704).
T1 sequence (Q63704 whole entry): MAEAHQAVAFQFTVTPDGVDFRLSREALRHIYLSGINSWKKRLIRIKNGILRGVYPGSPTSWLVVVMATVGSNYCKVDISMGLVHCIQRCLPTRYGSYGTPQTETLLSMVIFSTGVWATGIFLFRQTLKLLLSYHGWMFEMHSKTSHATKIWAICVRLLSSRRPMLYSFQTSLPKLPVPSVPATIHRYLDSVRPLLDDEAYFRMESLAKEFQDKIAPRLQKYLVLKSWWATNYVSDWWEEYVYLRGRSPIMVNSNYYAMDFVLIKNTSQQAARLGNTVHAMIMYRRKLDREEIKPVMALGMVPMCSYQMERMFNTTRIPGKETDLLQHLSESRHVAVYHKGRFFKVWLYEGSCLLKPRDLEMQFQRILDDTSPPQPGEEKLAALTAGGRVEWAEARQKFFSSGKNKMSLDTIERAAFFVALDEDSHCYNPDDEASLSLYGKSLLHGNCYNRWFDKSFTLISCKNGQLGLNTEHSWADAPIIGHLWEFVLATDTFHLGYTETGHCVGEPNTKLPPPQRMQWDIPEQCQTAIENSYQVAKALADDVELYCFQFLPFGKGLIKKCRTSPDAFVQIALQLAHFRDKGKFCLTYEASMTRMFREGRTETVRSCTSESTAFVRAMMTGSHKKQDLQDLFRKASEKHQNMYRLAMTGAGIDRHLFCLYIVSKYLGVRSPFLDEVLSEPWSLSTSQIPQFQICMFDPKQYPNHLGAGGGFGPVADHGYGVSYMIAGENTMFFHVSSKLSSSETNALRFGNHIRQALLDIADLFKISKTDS
Kind of assay: In vitro inhibition of [14C]palmitoyl-CoA and carnitine binding to carnitine palmitoyltransferase I of rat heart mitochondria. The essentials:
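Intact mitochondria freshly isolated from the hearts of fed male Sprague-Dawley rats, suspended in buffer with 75 mM sucrose. Assay medium at pH 7.5 with [14C]palmitoyl-CoA and L-carnitine, and inhibitor at 0–3 mM. Run 1 min at 37 °C; [14C]palmitoyl incorporated into carnitine was measured. IC50 was taken from the inhibition curve; mean of two determinations in triplicate.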

The target in assay [2] is T2, Carnitine O-palmitoyltransferase 1, liver isoform (Rattus norvegicus, UniProt P32198).
T2 sequence (P32198 whole entry): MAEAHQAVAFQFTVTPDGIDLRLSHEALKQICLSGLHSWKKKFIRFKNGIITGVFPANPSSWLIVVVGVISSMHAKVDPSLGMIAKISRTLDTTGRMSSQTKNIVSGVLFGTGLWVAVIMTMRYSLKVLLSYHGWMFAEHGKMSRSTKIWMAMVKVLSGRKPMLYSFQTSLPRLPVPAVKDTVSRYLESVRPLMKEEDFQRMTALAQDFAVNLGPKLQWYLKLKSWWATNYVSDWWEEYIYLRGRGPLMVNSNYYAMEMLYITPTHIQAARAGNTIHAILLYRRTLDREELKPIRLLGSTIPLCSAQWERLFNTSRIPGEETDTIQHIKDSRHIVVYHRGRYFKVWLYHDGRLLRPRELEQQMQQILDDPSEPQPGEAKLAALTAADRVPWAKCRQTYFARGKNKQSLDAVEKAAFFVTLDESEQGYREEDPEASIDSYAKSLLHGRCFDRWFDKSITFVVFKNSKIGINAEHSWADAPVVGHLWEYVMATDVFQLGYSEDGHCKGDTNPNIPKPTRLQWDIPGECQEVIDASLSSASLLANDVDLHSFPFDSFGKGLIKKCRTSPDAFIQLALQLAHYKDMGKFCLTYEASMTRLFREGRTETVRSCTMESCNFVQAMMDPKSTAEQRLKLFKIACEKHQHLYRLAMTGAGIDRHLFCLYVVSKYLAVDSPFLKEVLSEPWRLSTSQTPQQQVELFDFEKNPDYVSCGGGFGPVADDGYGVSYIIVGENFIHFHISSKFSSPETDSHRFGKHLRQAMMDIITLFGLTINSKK
Kind of assay: Inhibition of [14C]palmitoyl-CoA and carnitine binding to carnitine palmitoyltransferase I from rat liver mitochondria. Put shortly: (§1)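 Intact mitochondria freshly isolated from the livers of fed male Sprague-Dawley rats, suspended in buffer with 225 mM sucrose. Assay medium at pH 7.5 with [14C]palmitoyl-CoA and L-carnitine, and inhibitor at 0–3 mM. Run 1 min at 37 °C; radiolabelled palmitoylcarnitine formation was measured. IC50 was taken from the inhibition curve; mean of two determinations in triplicate.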

Assay [3] relates to Mus musculus. Kind of assay: Percent decrease in the serum glucose level of mice treated with 50 mg/kg of compound orally for 45 days. The settings on record: route oral. The assay is classed as functional. The essentials: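 Oral dosing of male C57BL/KsJ-db/db mice (8 weeks old, n=8) at 50 mg/kg or an equimolar dose, twice daily for 45 days; vehicle was 0.5% carboxymethylcellulose. Serum was collected 9 h after the last dose, after a 9 h fast. Glucose was measured with an autoanalyzer kit; percent reduction was calculated against untreated db/db controls; Student's t test.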

The species named for assay [4] is Rattus norvegicus. The assay is described as follows: Effective dose of compound that reduces serum beta-hydroxybutyrate levels in rats.
The test system of assay [5] is Mus musculus. The assay is described as follows: Level of glucose in […] mice serum after treating with 50 mg/kg of compound orally for 45 days (originally-673.9+/-44.09 mg/dL). The assay is classed as functional. The settings on record: route oral.
The subject of assay [6] is Mus musculus. Kind of assay: Level of fructosamine in […] mice serum after treating with 50 mg/kg of compound orally for 45 days (originally-4.80+/-0.17 mmol/L). The conditions noted are these: route oral. The class given is functional.
The test system of assay [7] is Mus musculus. The assay is described as follows: Percent decrease in the liver glycogen level of mice treated with 50 mg/kg of compound orally for 45 days. The assay is classed as functional. The settings on record: route oral. The essentials: (§2)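 Male C57BL/KsJ-db/db mice, 8 weeks old, n=8 per group. Dosed orally at 50 mg/kg or an equimolar dose, twice daily for 45 days; controls got 0.5% carboxymethylcellulose vehicle at 10 mL/kg. Sampled 9 h after the last dose, after a 9 h fast. Percent change was calculated against untreated db/db controls.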

The species named for assay [8] is Rattus norvegicus. Kind of assay: Percent decrease of oleoylcarnitine levels in isolated rat hepatocytes at 3 mM compound concentration; No variation.
Assay [9] has as its system Mus musculus. The assay is described as follows: Percent increase of free fatty acids level in serum of mice treated with 50 mg/kg of compound orally for 45 days. The settings on record: route oral.
Assay [10] addresses T2, Carnitine O-palmitoyltransferase 1, liver isoform. The assay is described as follows: Inhibition of rat liver carnitine palmitoyltransferase I. The settings on record: read-out: Ki app. The essentials: as §1
Assay [11] relates to Mus musculus. Kind of assay: Percent decrease in the serum fructosamine level of mice treated with 50 mg/kg of compound orally for 45 days. The conditions noted are these: route oral. The class given is functional. Put shortly: as §2
Assay [12] relates to Mus musculus. Kind of assay: Percent increase in the liver triglycerides content of mice treated with 50 mg/kg of compound orally for 45 days. The settings on record: route oral.

As usually defined, the IC50 is the concentration at which inhibition is half-maximal. The low end stands for greater potency, the high end for weaker potency. The term ED50 denotes the dose at which the effect has come halfway, by size or by number of responders. A low value points to greater potency.

As for `CCCCCCCCCNC(=O)N[C@H](CC(=O)[O-])C[N+](C)(C)C`, the IC50 in assay [1] and in assay [2] was above 300 µM in each case.
Consider `CCCCCCCCOC(=O)N[C@H](CC(=O)[O-])C[N+](C)(C)C`, for which the IC50 in [1] and in assay [2] was above 300 µM in each case.
Consider `CCCCCCCCOC(=O)N[C@@H](CC(=O)[O-])C[N+](C)(C)C`, for which the concentration for half-maximal inhibition (IC50) turned out to be 80.1 µM in assay [1] and 9.5 µM in assay [2].
Take `CCCCCCCCCCCCNC(=O)N[C@@H](CC(=O)[O-])C[N+](C)(C)C`: the IC50 in [1] is above 120 µM; in assay [2] it was 1.8 µM.
The matching figures for `CCCCCCCNC(=O)N[C@@H](CC(=O)[O-])C[N+](C)(C)C`: above 300 µM and 43.6 µM.
In the same order, the values of `CCCCCCCCCCCCS(=O)(=O)N[C@@H](CC(=O)[O-])C[N+](C)(C)C` are 3.4 µM and 0.7 µM.
In assay [1], `CCCCCCCCCCCNC(=O)N[C@@H](CC(=O)[O-])C[N+](C)(C)C` showed an IC50 of 118 µM.
For `CCCCCCCCCCCCCCNC(=O)N[C@@H](CC(=O)[O-])C[N+](C)(C)C`, the Decrease was -25% in the assay with Mus musculus [3], -25% with Mus musculus [7], “No variation” in the assay filed under Rattus norvegicus [8] and -30% with Mus musculus [11]. This molecule showed an ED50 in the assay filed under Rattus norvegicus [4] of 14.5 mg/kg. Besides, the figures for the Level in serum with Mus musculus [5] and in the assay on Mus musculus [6] were 202.6 mg/dL and 3.37 mM l-1, respectively. Also, the IC50 in assay [1] was 43.4 µM; in assay [2] it was 1.1 µM. Besides, the figures for the Increase in the assay with Mus musculus [9] and in the assay on Mus musculus [12] were 20% and 38%, respectively. The Ki in assay [10] was determined as 0.36 µM.
As for `CCCCCCCCCNC(=O)N[C@@H](CC(=O)[O-])C[N+](C)(C)C`, the values for the IC50 in [1] and in [2] were 46.2 µM and 31.3 µM, respectively.
The matching figures for `CCCCCCCCCCCCCCNC(=O)N[C@H](CC(=O)[O-])C[N+](C)(C)C` [TEGLICAR]: 167 µM and 58.8 µM.
Consider `CCCCCCCCCCCCS(=O)(=O)N[C@H](CC(=O)[O-])C[N+](C)(C)C`, for which the IC50 in assay [1] is above 10 µM; in [2], 6 µM.

(Values after ChEMBL document CHEMBL1145104, “Discovery of a long-chain carbamoyl aminocarnitine derivative, a reversible carnitine palmitoyltransferase inhibitor with antiketotic and antidiabetic activity” (J Med Chem, 2003).)
